Measured values gathered from unrelated publications.
Compare with care: the assays were run in different laboratories.
Effect on: enzyme activity
Mode: inhibitor
CDK6 with cyclin D3: Cyclin-dependent kinase 6, with cyclin D3 (CDK6, Homo sapiens, UniProt Q00534)
MTOR: Serine/threonine-protein kinase mTOR (MTOR, Homo sapiens, UniProt P42345)
EGFR: Epidermal growth factor receptor (EGFR, Homo sapiens, UniProt P00533)
YCK2: Serine/threonine protein kinase YCK2 (YCK2, Candida albicans, UniProt A0A1D8PKB4)
CA2: Carbonic anhydrase 2 (CA2, Bos taurus, UniProt P00921)

SMILES | target | method | IC50 [nM]
Nc1cnccc1Nc1ccc(Cl)c(Cl)c1 | DNA-3-methyladenine glycosylase (Homo sapiens, UniProt P29372) | – | > 99000
NS(=O)(=O)c1ccc(-n2nc(C(=O)NN=Cc3ccccc3O)cc2-c2ccccc2)cc1 | Serine/threonine-protein kinase B-raf (BRAF, Homo sapiens, UniProt P15056, V600E) | – | 17500
CNS(=O)(=O)c1ccc(Nc2ncc(C(F)(F)F)c([C@H]3CC[C@@](C)(O)CC3)n2)c(C)c1 | CDK6 with cyclin D3 | radiometric | 8650
COc1ccc(-c2ccc3c(N4CCOC[C@@H]4C)nc(N4CCOC[C@@H]4C)nc3n2)cc1C(=O)NCCOCCOCCOCCONC(=O)c1ccc(F)c(F)c1Nc1ccc(I)cc1F | MTOR | FRET | 28 to 40
CNS(=O)(=O)c1ccc(Nc2ncc(C(F)(F)F)c(N3CCCC(C)(O)C3)n2)c(C)c1 (centres unmarked) | CDK6 with cyclin D3 | radiometric | 4320
O=C1/C(=C/c2ccc3ccccc3c2O)NC(=S)N1c1ccccc1 | EGFR | ELISA | 183
CC(=O)c1nc2ccccc2n1Cc1cn([C@@H]2O[C@H](CO)[C@H](O)[C@H](O)[C@H]2O)nn1 | EGFR | – | 324
CCCCNC(c1ccccc1)c1c(N)[nH]c(=O)[nH]c1=O (centres unmarked) | EGFR | – | 988
CNS(=O)(=O)c1ccc(Nc2ncc3cc(Cl)c(=O)n(C4CCCC4)c3n2)c(C)c1 | CDK6 with cyclin D3 | radiometric | 62
C[C@H]1COCCN1c1nc(N2CCOC[C@@H]2C)c2ccc(-c3cccc(C(=O)NCCOCCOCCOCCONC(=O)c4ccc(F)c(F)c4Nc4ccc(I)cc4F)c3)nc2n1 | MTOR | FRET | 330
c1ccc(Cn2cc(-c3ccnc4ccccc34)c(-c3ccccn3)n2)cc1 | YCK2 | ADP detection | 1000
COc1cc(-c2[nH]c(=S)nc3nc(Nc4ccc(S(N)(=O)=O)cc4)sc23)ccc1O | CA2 | absorbance | 79.5
CCCCCCCCCCCC[N+]1(C)CCOCC1 | EGFR | ELISA | 1350
Cc1cc2c(C(N)=O)c(N)n(-c3c(C)ccc(O)c3C)c2nc1C | Serine/threonine-protein kinase B-raf (BRAF, Homo sapiens, UniProt P15056) | ADP detection | 15.3
Oc1ccccc1-c1n[nH]cc1-c1ccnc2ccccc12 | YCK2 | ADP detection | 350
N#Cc1ccc(NC(=O)Nc2ccccc2)cc1 | SRSF protein kinase 3 (SRPK3, Homo sapiens, UniProt Q9UPE1) | FRET | 5700
c1ccc(-c2[nH]ccc2-c2ccnc3ccccc23)nc1 | YCK2 | ADP detection | 4900
Cc1cc(S(=O)(=O)NCCO[C@H]2CC[C@H](CN3CCC(c4ccn5c(N6CCC(=O)NC6=O)cnc5c4)CC3)CC2)ccc1Nc1ncc2cc(Cl)c(=O)n(C3CCCC3)c2n1 | CDK6 with cyclin D3 | radiometric | 153
C[C@@H]1O[C@@H](O[C@H]2[C@H](Oc3cc(O)c4c(c3)O[C@H](c3ccc(O)cc3)CC4=O)O[C@H](CO)[C@@H](O)[C@@H]2O)[C@H](O)[C@H](O)[C@H]1O | CA2 | absorbance | 83
Nc1cc(N2C(=O)c3ccccc3C2=O)nc(SCC(=O)NN=Cc2ccc(Cl)cc2)n1 | EGFR | – | 880
O=C(/C=C/c1ccc(F)cc1)c1nc2ccccc2n1Cc1cn([C@@H]2O[C@H](CO)[C@H](O)[C@H](O)[C@H]2O)nn1 | EGFR | – | 69
CCNC(c1ccccc1)c1c(N)[nH]c(=O)[nH]c1=O (centres unmarked) | EGFR | – | 653
COc1ccc(N2CCN(Cc3cn4c(-c5ccc(Br)cc5)nnc4s3)CC2)cc1 | Ferroptosis suppressor protein 1 (AIFM2, Homo sapiens, UniProt Q9BRQ8, S364A/T363A) | absorbance | 61
